Assays:
gmAhr1a [1] = biological target: T1, gmAhr1a (Gadus morhua, UniProt A0A6H1Z2L5); experiment: Velocity sedimentation radioligand binding to in vitro expressed gmAhr1a; set-up: species or system Atlantic cod (Gadus morhua); conditions: single concentration, qualitative
T1 sequence (A0A6H1Z2L5 1-957): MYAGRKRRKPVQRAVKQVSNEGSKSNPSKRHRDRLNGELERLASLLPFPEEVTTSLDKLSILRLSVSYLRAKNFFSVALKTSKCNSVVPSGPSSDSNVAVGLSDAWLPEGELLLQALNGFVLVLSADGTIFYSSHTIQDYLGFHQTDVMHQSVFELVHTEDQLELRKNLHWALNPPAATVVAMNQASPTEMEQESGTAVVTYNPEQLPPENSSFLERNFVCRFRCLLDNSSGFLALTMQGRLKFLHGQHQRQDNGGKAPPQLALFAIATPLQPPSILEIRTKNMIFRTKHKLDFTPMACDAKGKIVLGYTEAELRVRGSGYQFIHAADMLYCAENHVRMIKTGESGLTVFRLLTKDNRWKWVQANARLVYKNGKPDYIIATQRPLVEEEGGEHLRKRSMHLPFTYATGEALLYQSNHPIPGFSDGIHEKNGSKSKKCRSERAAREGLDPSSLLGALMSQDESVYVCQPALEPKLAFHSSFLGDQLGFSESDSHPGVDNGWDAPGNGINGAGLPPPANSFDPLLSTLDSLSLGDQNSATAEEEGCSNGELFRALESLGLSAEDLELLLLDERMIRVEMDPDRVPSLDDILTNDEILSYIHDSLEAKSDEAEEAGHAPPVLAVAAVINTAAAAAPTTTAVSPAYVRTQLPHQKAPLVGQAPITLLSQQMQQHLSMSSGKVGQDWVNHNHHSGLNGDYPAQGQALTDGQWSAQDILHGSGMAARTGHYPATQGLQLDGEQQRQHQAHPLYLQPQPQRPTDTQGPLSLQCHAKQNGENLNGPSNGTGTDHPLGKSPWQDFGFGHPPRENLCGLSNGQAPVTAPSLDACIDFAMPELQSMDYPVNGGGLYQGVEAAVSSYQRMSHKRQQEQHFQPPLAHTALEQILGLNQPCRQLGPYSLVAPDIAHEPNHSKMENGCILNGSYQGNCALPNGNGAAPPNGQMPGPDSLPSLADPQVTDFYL

gmAhr2a [2] = biological target: T2, gmAhr2a (Gadus morhua, UniProt A0A6H1Z3G8); experiment: Velocity sedimentation radioligand binding to in vitro expressed gmAhr2a; set-up: species or system Atlantic cod (Gadus morhua); conditions: [3H]BNF 10 nM, single concentration, qualitative
T2 sequence (A0A6H1Z3G8 1-1127): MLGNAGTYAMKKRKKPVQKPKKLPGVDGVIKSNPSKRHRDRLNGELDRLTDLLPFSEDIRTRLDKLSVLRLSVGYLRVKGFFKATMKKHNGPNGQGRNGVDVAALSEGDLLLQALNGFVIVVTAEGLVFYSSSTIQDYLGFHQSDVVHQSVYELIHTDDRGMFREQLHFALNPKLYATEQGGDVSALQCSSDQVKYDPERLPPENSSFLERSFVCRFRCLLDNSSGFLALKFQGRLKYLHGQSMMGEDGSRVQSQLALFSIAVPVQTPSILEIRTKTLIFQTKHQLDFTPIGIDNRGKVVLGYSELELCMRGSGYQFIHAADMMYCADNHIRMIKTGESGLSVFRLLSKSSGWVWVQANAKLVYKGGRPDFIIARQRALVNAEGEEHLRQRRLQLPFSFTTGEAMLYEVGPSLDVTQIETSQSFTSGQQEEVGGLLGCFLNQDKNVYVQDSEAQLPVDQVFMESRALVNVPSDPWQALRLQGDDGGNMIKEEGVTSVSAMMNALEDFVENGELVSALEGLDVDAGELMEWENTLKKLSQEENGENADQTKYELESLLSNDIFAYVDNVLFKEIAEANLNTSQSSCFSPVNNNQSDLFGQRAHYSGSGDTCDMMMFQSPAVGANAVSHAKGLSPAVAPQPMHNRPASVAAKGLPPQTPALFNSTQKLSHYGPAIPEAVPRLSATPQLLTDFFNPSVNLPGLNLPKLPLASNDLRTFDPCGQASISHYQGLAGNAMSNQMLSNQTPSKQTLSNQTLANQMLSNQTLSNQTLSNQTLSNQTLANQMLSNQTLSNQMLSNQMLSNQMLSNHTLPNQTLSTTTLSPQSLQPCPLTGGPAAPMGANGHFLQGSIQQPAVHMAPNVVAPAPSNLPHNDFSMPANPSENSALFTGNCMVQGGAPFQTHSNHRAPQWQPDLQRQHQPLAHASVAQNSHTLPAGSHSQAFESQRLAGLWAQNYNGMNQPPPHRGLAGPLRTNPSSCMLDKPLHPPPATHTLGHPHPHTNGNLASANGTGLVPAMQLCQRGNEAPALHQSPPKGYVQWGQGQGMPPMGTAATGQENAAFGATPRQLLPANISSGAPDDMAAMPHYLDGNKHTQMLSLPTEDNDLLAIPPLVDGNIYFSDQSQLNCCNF

fhAhr2a = experiment: Velocity sedimentation radioligand binding to in vitro expressed fhAhr2a; set-up: species or system Fundulus heteroclitus; conditions: single concentration, qualitative
gmAhr1a [3] = biological target: T1, gmAhr1a; experiment: XRE luciferase reporter gene assay in COS-7 cells, gmAhr1a with gmArnt1; assay type: cell-based, Atlantic cod (Gadus morhua); conditions: for Activation of transcription of XRE-controlled luciferase reporter gene: increasing concentrations; for Shape of concentration-response: at higher concentrations
gmAhr2a [4] = biological target: T2, gmAhr2a; experiment: XRE luciferase reporter gene assay in COS-7 cells, gmAhr2a with gmArnt1; assay type: cell-based, Atlantic cod (Gadus morhua); conditions: for Activation of transcription of XRE-controlled luciferase reporter gene: increasing concentrations
COS-7 cells = experiment: Cytotoxicity in COS-7 cells; assay type: cell-based, simian; conditions: for TCDD the effect is at the highest concentration
gmahr1a and gmahr2a = experiment: Ex vivo precision-cut liver slices, gmahr1a and gmahr2a mRNA expression; assay type: cell-based, Atlantic cod (Gadus morhua); conditions: cod liver slices ex vivo, increasing concentrations
cyp1a = experiment: Ex vivo precision-cut liver slices, cyp1a mRNA expression by qPCR; assay type: cell-based, Atlantic cod (Gadus morhua); conditions: cod liver slices ex vivo, 1 nM was the lowest concentration used
[5] = tested on: precision-cut liver slices; experiment: Viability of precision-cut liver slices; assay type: cell-based, Atlantic cod (Gadus morhua); conditions: 100 nM
How it was run: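 Precision-cut liver slices from juvenile Atlantic cod of both sexes (about 1.5–2 years old; tank-held in natural seawater at 9 °C, 12:12 h light/dark). Slices were exposed to Ahr agonist test compounds in 0.01% DMSO, with n=5–7 per compound. Viability was read by MTT reduction and cytotoxicity by LDH release.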

Structure (SMILES) | Specific binding of [3H]BNF (gmAhr1a [1]; [3H]BNF 10 nM) | Specific binding of [3H]BNF (gmAhr2a [2]) | Specific binding of [3H]BNF (fhAhr2a; [3H]BNF 10 nM) | Activation of transcription of XRE-controlled luciferase reporter gene (gmAhr1a [3]; COS-7 cells, gmAhr1a) | Shape of concentration-response (gmAhr1a [3]; gmAhr1a) | Activation of transcription of XRE-controlled luciferase reporter gene (gmAhr2a [4]; COS-7 cells, gmAhr2a) | Cell viability (COS-7 cells) | Alterations in the expression of gmahr1a and gmahr2a (gmahr1a and gmahr2a) | EC50 (in words) (gmAhr1a [3]; COS-7 cells, gmAhr1a, luciferase reporter) | EC50 (in words) (gmAhr2a [4]; COS-7 cells, gmAhr2a, luciferase reporter) | Concentration at which cyp1a expression was induced (cyp1a) [nM] | Specific binding of [3H]TCDD (gmAhr1a [1]; [3H]TCDD 2 nM) | Specific binding of [3H]TCDD (fhAhr2a; [3H]TCDD 2 nM) | EC50 (gmAhr1a [3]) [nM] | Emax (gmAhr1a [3]; gmAhr1a compared with gmAhr2a) | EC50 (gmAhr2a [4]) [nM] | Viability of liver slices [5]
O=c1cc(-c2ccccc2)oc2ccc3ccccc3c12 [BNF, β-naphthoflavone] | highest amount of specific binding | only weak or no specific binding | only weak or no specific binding | activated | tendencies to a biphasic concentration-response | activated | no significant alterations in cell viabilities | – | – | – | – | – | – | – | – | – | –
c1ccc2c(c1)cc1ccc3cccc4ccc2c1c34 [B[a]P] | – | – | – | activated | – | activated | – | no significant differences in transcript levels | – | – | – | – | – | – | – | – | –
O=Cc1c2[nH]c3ccccc3c2cc2[nH]c3ccccc3c12 [FICZ, 6-formylindolo[3,2-b]carbazole] | – | – | – | activated | bi-phasic concentration-response | activated | no significant alterations in cell viabilities | – | picomolar range | picomolar range | 1 | – | – | – | – | – | –
Clc1ccc(-c2cc(Cl)c(Cl)c(Cl)c2)cc1Cl [PCB126, 3,3′,4,4′,5-pentachlorobiphenyl] | – | – | – | activated | – | activated | – | – | – | – | – | – | – | – | – | – | –
Clc1cc2c(cc1Cl)Oc1cc(Cl)c(Cl)cc1O2 [TCDD, 2,3,7,8-Tetrachlorodibenzo-p-dioxin] | – | – | – | activated | – | activated | slight reduction in cell viability | no significant differences in transcript levels | – | – | 1 | Specific binding of [^3H]TCDD was observed | Specific binding of [^3H]TCDD was observed | ~1 | very similar | ~10 | reduced viability
